Source: ChEMBL document CHEMBL3102739, “Synthesis and antiproliferative activity of conformationally restricted 1,2,3-triazole analogues of combretastatins in the sea urchin embryo model and against human cancer cell lines” (Bioorg Med Chem, 2014)

Columns and labels:
Format in all cases: functional
HL-60(TB) = assay: Growth inhibition of human HL-60(TB) cells after 48 hrs by SRB assay; conditions: HL-60, 48 h
PC-3 = assay: Growth inhibition of human PC3 cells after 48 hrs by SRB assay; conditions: PC-3, 48 h
[1] = Growth inhibition of human Hs578T cells after 48 hrs by SRB assay; conditions: Hs-578T
T47D = assay: Growth inhibition of human T47D cells after 48 hrs by SRB assay
[2] = Growth inhibition of human SF539 cells after 48 hrs by SRB assay; conditions: SF-539, 48 h
SK-MEL-5 = assay: Growth inhibition of human SK-MEL-5 cells after 48 hrs by SRB assay; conditions: SK-MEL-5, 48 h
K562 = assay: Growth inhibition of human K562 cells after 48 hrs by SRB assay; conditions: K562, 48 h
MDA-MB-435 = assay: Growth inhibition of human MDA-MB-435 cells after 48 hrs by SRB assay; conditions: MDA-MB-435, 48 h
[3] = Growth inhibition of human EKVX cells after 48 hrs by SRB assay
SF-295 = assay: Growth inhibition of human SF295 cells after 48 hrs by SRB assay; conditions: SF-295, 48 h
HT-29 = assay: Growth inhibition of human HT-29 cells after 48 hrs by SRB assay; conditions: HT-29, 48 h
SNB-75 = assay: Growth inhibition of human SNB75 cells after 48 hrs by SRB assay; conditions: SNB-75, 48 h
Paracentrotus lividus [4] = assay: Antimitotic activity against sea urchin embryo model assessed as cleavage arrest of fertilized egg compound treated at 8 to 20 mins post-fertilization and 45 to 55 mins prior to first mitotic cycle completion measured 2.5 to 5.5 hrs post-fertilization
Method in brief: (§1)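 Fertilized eggs are exposed 8–20 min after fertilization to 2-fold decreasing concentrations. Stocks are 10 mM in DMSO, then diluted 10-fold in 95% EtOH; final DMSO is at most 0.05% and EtOH at most 1%. Embryos are kept as a monolayer, up to 2000 embryos/mL, in filtered seawater at room temperature. The value is the threshold concentration giving cleavage alteration, embryo death before hatching or full mitotic arrest. Duplicates were run.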

MDA-MB-231 = assay: Growth inhibition of human MDA-MB-231 cells after 48 hrs by SRB assay; conditions: MDA-MB-231, 48 h
SK-OV-3 = assay: Growth inhibition of human SKOV3 cells after 48 hrs by SRB assay; conditions: SK-OV-3, 48 h
HOP-62 = assay: Growth inhibition of human HOP62 cells after 48 hrs by SRB assay; conditions: HOP-62, 48 h
TK-10 = assay: Growth inhibition of human TK10 cells after 48 hrs by SRB assay; conditions: TK-10, 48 h
[5] = Growth inhibition of human UO31 cells after 48 hrs by SRB assay; conditions: UO-31, 48 h
Paracentrotus lividus [6] = assay: Antimitotic activity against sea urchin embryo model assessed as cleavage alteration of fertilized egg compound treated at 8 to 20 mins post-fertilization and 45 to 55 mins prior to first mitotic cycle completion measured 2.5 to 5.5 hrs post-fertilization; method in brief: as §1
OVCAR-3 = assay: Growth inhibition of human OVCAR3 cells after 48 hrs by SRB assay; conditions: OVCAR-3, 48 h
SN12C = assay: Growth inhibition of human SN12C cells after 48 hrs by SRB assay
NCI-H522 = assay: Growth inhibition of human NCI-H522 cells after 48 hrs by SRB assay; conditions: NCI-H522, 48 h
A498 = assay: Growth inhibition of human A498 cells after 48 hrs by SRB assay; conditions: A498, 48 h
A549 = assay: Growth inhibition of human A549 cells after 48 hrs by SRB assay; conditions: A549, 48 h
MDA-MB-468 = assay: Growth inhibition of human MDA-MB-468 cells after 48 hrs by SRB assay; conditions: MDA-MB-468, 48 h
CAKI-1 = assay: Growth inhibition of human CAKI-1 cells after 48 hrs by SRB assay; conditions: CAKI-1, 48 h
786-0 = assay: Growth inhibition of human 786-0 cells after 48 hrs by SRB assay; conditions: 786-0, 48 h
M14 = assay: Growth inhibition of human M14 cells after 48 hrs by SRB assay; conditions: M14, 48 h
SR = assay: Growth inhibition of human SR cells after 48 hrs by SRB assay
U-251 = assay: Growth inhibition of human U251 cells after 48 hrs by SRB assay; conditions: U-251, 48 h
SK-MEL-2 = assay: Growth inhibition of human SK-MEL-2 cells after 48 hrs by SRB assay; conditions: SK-MEL-2, 48 h
MOLT-4 = assay: Growth inhibition of human MOLT4 cells after 48 hrs by SRB assay; conditions: MOLT-4, 48 h
RPMI-8226 = assay: Growth inhibition of human RPMI8226 cells after 48 hrs by SRB assay; conditions: RPMI-8226, 48 h
COLO 205 = assay: Growth inhibition of human COLO205 cells after 48 hrs by SRB assay; conditions: COLO 205, 48 h
NCI-H322M = assay: Growth inhibition of human NCI-H322M cells after 48 hrs by SRB assay
NCI-H23 = assay: Growth inhibition of human NCI-H23 cells after 48 hrs by SRB assay; conditions: NCI-H23, 48 h
UACC-62 = assay: Growth inhibition of human UACC62 cells after 48 hrs by SRB assay; conditions: UACC-62, 48 h
LOX IMVI = assay: Growth inhibition of human LOXIMVI cells after 48 hrs by SRB assay
ACHN = assay: Growth inhibition of human ACHN cells after 48 hrs by SRB assay
NCI-H226 = assay: Growth inhibition of human NCI-H226 cells after 48 hrs by SRB assay; conditions: NCI-H226, 48 h
[7] = Growth inhibition of human HOP92 cells after 48 hrs by SRB assay; conditions: HOP-92, 48 h
NCI-H460 = assay: Growth inhibition of human NCI-H460 cells after 48 hrs by SRB assay; conditions: NCI-H460, 48 h
[8] = Growth inhibition of human HCC2998 cells after 48 hrs by SRB assay; conditions: HCC 2998, 48 h
[9] = Growth inhibition of human OVCAR5 cells after 48 hrs by SRB assay; conditions: OVCAR-5, 48 h
SNB-19 = assay: Growth inhibition of human SNB19 cells after 48 hrs by SRB assay; conditions: SNB-19, 48 h
CCRF-CEM = assay: Growth inhibition of human CCRF-CEM cells after 48 hrs by SRB assay
OVCAR-8 = assay: Growth inhibition of human OVCAR8 cells after 48 hrs by SRB assay; conditions: OVCAR-8, 48 h

COc1ccc(-c2nn[nH]c2-c2cc(OC)c(OC)c(OC)c2)cc1
GI50 (HL-60(TB)): < 10 nM
GI50 (PC-3): 43 nM
GI50 [1]: < 10 nM
GI50 (T47D): 2660 nM
GI50 [2]: < 10 nM
GI50 (SK-MEL-5): < 10 nM
GI50 (K562): < 10 nM
GI50 (MDA-MB-435): < 10 nM
GI50 [3]: < 10 nM
GI50 (SF-295): < 10 nM
GI50 (HT-29): < 10 nM
GI50 (SNB-75): < 10 nM
EC (Paracentrotus lividus [4]): 0.02 µM
GI50 (MDA-MB-231): < 10 nM
GI50 (SK-OV-3): < 10 nM
GI50 (HOP-62): < 10 nM
GI50 (TK-10): < 10 nM
GI50 [5]: 1210 nM
EC (Paracentrotus lividus [6]): 0.005 µM
GI50 (OVCAR-3): < 10 nM
GI50 (SN12C): < 10 nM
GI50 (NCI-H522): < 10 nM
GI50 (A498): < 10 nM
GI50 (A549): < 10 nM
GI50 (MDA-MB-468): < 10 nM
GI50 (CAKI-1): < 10 nM
GI50 (786-0): < 10 nM
GI50 (M14): < 10 nM
GI50 (SR): < 10 nM
GI50 (U-251): < 10 nM
GI50 (SK-MEL-2): < 10 nM
GI50 (MOLT-4): 12 nM
GI50 (RPMI-8226): < 10 nM
GI50 (COLO 205): 33 nM
GI50 (NCI-H322M): < 10 nM
GI50 (NCI-H23): < 10 nM
GI50 (UACC-62): < 10 nM
GI50 (LOX IMVI): < 10 nM
GI50 (ACHN): 15 nM
GI50 (NCI-H226): 51 nM
GI50 [7]: < 10 nM
GI50 (NCI-H460): < 10 nM
GI50 [8]: < 10 nM
GI50 [9]: < 10 nM
GI50 (SNB-19): < 10 nM
GI50 (CCRF-CEM): < 10 nM
GI50 (OVCAR-8): < 10 nM

COc1ccc(-c2nn[nH]c2-c2cc(OC)c3c(c2OC)OCO3)cc1
GI50 (HL-60(TB)): 307 nM
GI50 (PC-3): 1930 nM
GI50 [1]: 1350 nM
GI50 (T47D): 716 nM
GI50 [2]: 909 nM
GI50 (SK-MEL-5): 343 nM
GI50 (K562): 493 nM
GI50 (MDA-MB-435): 193 nM
GI50 [3]: 2790 nM
GI50 (SF-295): 356 nM
GI50 (HT-29): 376 nM
GI50 (SNB-75): 437 nM
EC (Paracentrotus lividus [4]): >4 µM
GI50 (MDA-MB-231): 1130 nM
GI50 (SK-OV-3): 854 nM
GI50 (HOP-62): 899 nM
GI50 (TK-10): 6370 nM
GI50 [5]: 2960 nM
EC (Paracentrotus lividus [6]): 0.5 µM
GI50 (OVCAR-3): 363 nM
GI50 (SN12C): 4670 nM
GI50 (NCI-H522): 301 nM
GI50 (A498): 353 nM
GI50 (A549): 532 nM
GI50 (MDA-MB-468): 218 nM
GI50 (CAKI-1): 762 nM
GI50 (786-0): 1400 nM
GI50 (M14): 341 nM
GI50 (SR): 304 nM
GI50 (U-251): 362 nM
GI50 (SK-MEL-2): 326 nM
GI50 (MOLT-4): 529 nM
GI50 (RPMI-8226): 816 nM
GI50 (COLO 205): 884 nM
GI50 (NCI-H322M): 2890 nM
GI50 (NCI-H23): 1000 nM
GI50 (UACC-62): 420 nM
GI50 (LOX IMVI): 547 nM
GI50 (ACHN): 6790 nM
GI50 (NCI-H226): 15200 nM
GI50 [7]: 500 nM
GI50 (NCI-H460): 409 nM
GI50 [8]: 1110 nM
GI50 [9]: 3630 nM
GI50 (SNB-19): 1800 nM
GI50 (CCRF-CEM): 684 nM
GI50 (OVCAR-8): 1320 nM
